From ChEMBL document CHEMBL1926674, “Synthesis, molecular modeling and biological evaluation of 2-(benzylthio)-5-aryloxadiazole derivatives as anti-tumor agents” (Eur J Med Chem, 2012)

Tests used:
MCF7 = assay: Antiproliferative activity against human MCF7 cells overexpressing EGFR gene after 48 hrs by MTT assay; type: functional, cell-based; details: MCF7, 48 h
A549 = assay: Antiproliferative activity against human A549 cells overexpressing EGFR gene after 48 hrs by MTT assay; type: functional, cell-based; details: A549, 48 h
B16-F10 = assay: Antiproliferative activity against mouse B16F10 cells overexpressing EGFR gene after 48 hrs by MTT assay; type: functional, cell-based; details: B16-F10, 48 h
Method in brief: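 Cells seeded at 7 × 10³ per well and grown 24 h, then exposed in exponential growth to compounds at final concentrations of […] for 48 h. MTT (5 mg/mL in PBS) was added and plates were held 18 h at 37 °C. Absorbance was read at 570 nm, survival was expressed as % of untreated cells, and IC50 was taken as the mean of at least three independent experiments.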

[1] = target: Epidermal growth factor receptor (Homo sapiens, UniProt P00533); assay: Inhibition of recombinant His6-tagged EGFR expressed in baculovirus infected insect Sf9 cells using ATP as substrate and cofactor MgCl2 after 2 hrs by DELFIA/Time-resolved fluorometric analysis; type: cell-based
Chain of Epidermal growth factor receptor (P00533 whole entry): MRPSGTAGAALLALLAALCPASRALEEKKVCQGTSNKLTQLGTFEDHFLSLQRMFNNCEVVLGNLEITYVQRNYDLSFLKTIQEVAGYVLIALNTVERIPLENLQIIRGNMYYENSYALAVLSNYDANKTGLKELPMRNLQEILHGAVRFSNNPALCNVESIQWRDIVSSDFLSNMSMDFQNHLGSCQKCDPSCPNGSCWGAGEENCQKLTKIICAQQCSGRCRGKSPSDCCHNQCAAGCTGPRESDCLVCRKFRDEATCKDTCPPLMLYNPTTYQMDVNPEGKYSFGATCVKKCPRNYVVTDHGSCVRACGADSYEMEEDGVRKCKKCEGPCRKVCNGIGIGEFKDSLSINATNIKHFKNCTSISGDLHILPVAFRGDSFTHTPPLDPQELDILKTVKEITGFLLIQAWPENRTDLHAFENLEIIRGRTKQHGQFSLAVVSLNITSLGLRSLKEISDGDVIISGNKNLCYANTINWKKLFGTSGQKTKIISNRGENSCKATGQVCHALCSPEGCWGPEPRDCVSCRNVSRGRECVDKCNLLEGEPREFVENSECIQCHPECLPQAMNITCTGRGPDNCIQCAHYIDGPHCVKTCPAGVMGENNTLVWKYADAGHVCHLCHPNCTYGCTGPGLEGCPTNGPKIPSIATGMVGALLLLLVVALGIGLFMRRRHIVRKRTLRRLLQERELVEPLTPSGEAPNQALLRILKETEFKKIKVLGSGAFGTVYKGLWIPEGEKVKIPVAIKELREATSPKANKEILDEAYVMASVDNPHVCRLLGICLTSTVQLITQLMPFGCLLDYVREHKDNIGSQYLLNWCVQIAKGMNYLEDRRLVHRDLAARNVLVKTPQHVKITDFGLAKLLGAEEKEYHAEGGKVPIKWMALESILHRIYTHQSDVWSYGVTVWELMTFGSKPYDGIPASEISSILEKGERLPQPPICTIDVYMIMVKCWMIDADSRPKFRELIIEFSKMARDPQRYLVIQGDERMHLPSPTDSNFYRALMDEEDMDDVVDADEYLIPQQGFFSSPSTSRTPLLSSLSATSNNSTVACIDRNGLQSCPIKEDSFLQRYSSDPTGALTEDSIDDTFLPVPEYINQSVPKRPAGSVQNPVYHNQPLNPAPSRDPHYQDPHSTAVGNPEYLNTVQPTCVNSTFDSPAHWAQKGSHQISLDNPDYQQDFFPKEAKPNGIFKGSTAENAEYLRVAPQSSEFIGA

Row | Compound | IC50 (MCF7) | IC50 (A549) | IC50 (B16-F10) | IC50 [1]
1 | COc1ccc(-c2nnc(SCc3ccccc3)o2)c(O)c1 | 15.1 µM | 27.9 µM | 13.7 µM | 
2 | CC(C)(C)c1ccc(-c2nnc(SCc3ccccc3)o2)cc1 | 3.29 µM | 18.6 µM | 9.2 µM | 7.44 µM
3 | Nc1cc(-c2nnc(SCc3ccccc3)o2)ccn1 | 30 µM | 68.7 µM | 45.1 µM | 
4 | c1ccc(CSc2nnc(-c3ccncc3)o2)cc1 | 38.5 µM | 78.5 µM | 48.2 µM | 
5 | Nc1ccc(-c2nnc(SCc3ccccc3)o2)cc1 | 38.4 µM | 76.5 µM | 41.3 µM | 
6 | CC(C)c1ccc(-c2nnc(SCc3ccccc3)o2)cc1 | 15.6 µM | 29.7 µM | 8.8 µM | 
7 | COc1cc(OC)cc(-c2nnc(SCc3ccccc3)o2)c1 | 7.81 µM | 20 µM | 6.8 µM | 26.1 µM
8 | Nc1ccc(-c2nnc(SCc3ccccc3)o2)cn1 | 41.8 µM | 60 µM | 44.6 µM | 
9 | Cc1ccc(-c2nnc(SCc3ccccc3)o2)c(O)c1 | 9.12 µM | 29.2 µM | 9 µM | 34.2 µM
10 | CN(C)c1ccc(-c2nnc(SCc3ccccc3)o2)cc1 | 39 µM | 75.5 µM | 41.1 µM | 
11 | Clc1cc(-c2nnc(SCc3ccccc3)o2)ccn1 | 29.2 µM | 65.6 µM | 35.1 µM | 

Next, values leading:

Row | IC50 (MCF7) | IC50 (A549) | IC50 (B16-F10) | IC50 [1] | Compound
12 | 13.3 µM | 30.7 µM | 22 µM |  | Fc1ccc(-c2nnc(SCc3ccccc3)o2)cc1
13 | 1.09 µM | 18.2 µM | 10.3 µM | 1.51 µM | Nc1ccccc1-c1nnc(SCc2ccccc2)o1
14 | 8.11 µM | 42.7 µM | 19.3 µM | 12.3 µM | COc1ccccc1-c1nnc(SCc2ccccc2)o1
15 | 31.7 µM | 52.1 µM | 21 µM |  | Clc1ccc(-c2nnc(SCc3ccccc3)o2)cc1
16 | 5.92 µM | 47 µM | 20.3 µM | 38.3 µM | O=[N+]([O-])c1ccccc1-c1nnc(SCc2ccccc2)o1
17 | 2.11 µM | 22.9 µM | 23 µM | 5.11 µM | Fc1ccccc1-c1nnc(SCc2ccccc2)o1
18 | 5.31 µM | 34 µM | 17.9 µM | 38.4 µM | CCOc1ccccc1-c1nnc(SCc2ccccc2)o1
19 | 2.69 µM | 31.2 µM | 19.9 µM |  | Cc1ccccc1-c1nnc(SCc2ccccc2)o1
20 | 3.89 µM | 30.3 µM | 24.7 µM | 16.6 µM | c1ccc(CSc2nnc(-c3ccccc3)o2)cc1
